The results in this text go back to ChEMBL document CHEMBL3992557, “Synthesis and biological evaluation of novel N3-substituted dihydropyrimidine derivatives as T-type calcium channel blockers and their efficacy as analgesics in mouse models of inflammatory pain” (Bioorg Med Chem, 2017).

Calls of active or inactive are those of the source.

The target in data set [1] is Cav1.2 (voltage-dependent L-type calcium channel subunit alpha-1C) (Rattus norvegicus, UniProt P22002). As to the kind of experiment: (§1) Inhibition of GFP-fused rat Cav1.2 expressed in human tsA-201 cells co-expressing Cavbeta1b/Cavalpha2delta1 assessed as tonic block at 10 uM at holding potential of -90 mV by whole cell patch clamp method relative to control. Type of data set: cell-based. The method in brief: (§2)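 tsA-201 cells were co-transfected with rat Cav1.2 plus Cavβ1b and Cavα2δ1 (5 µg each) and a GFP marker, then kept 2 days (30°C after 16-18 h). Whole-cell patch clamp used 20 mM BaCl2 bath, P/4 leak correction, 10 kHz sampling. Tonic resting-state block at 10 µM was given as % current inhibition. Final DMSO ≤0.1%.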
In general terms: Patch clamp records ionic current or voltage across a cell membrane.

Data set [2] addresses T1, Voltage-dependent T-type calcium channel subunit alpha-1H (Homo sapiens, UniProt O95180). Nature of the data set: Inhibition of GFP-fused Cav3.2-alpha1 (unknown origin) expressed in human tsA-201 cells at 10 uM at holding potential of -110 mV by whole cell patch clamp method relative to control. Type of data set: cell-based. In outline:
(§3)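 HEK tsA-201 cells transfected by calcium phosphate with channel DNA plus GFP marker, moved to 30°C at 16-18 h, recorded two days later. Whole-cell patch clamp used Ba2+ (20 mM) external solution, pH 7.4, with CsCl-based internal solution. Recordings were P/4 leak-subtracted, 10 kHz sampling. Compound at 10 µM, DMSO ≤0.1% final, reported as % current inhibition. Cav2.2 n=3.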

For data set [3], the target named is Voltage-dependent L-type calcium channel subunit alpha-1C (Rattus norvegicus, UniProt P22002). Described as §1. It is filed as cell-based. The note with it: 10 µM. The method in brief:
as §2

Data set [4] has as its target Voltage-dependent N-type calcium channel subunit alpha-1B (Homo sapiens) (UniProt Q00975). Nature of the data set: Inhibition of GFP-fused Cav2.2 (unknown origin) expressed in human tsA-201 cells assessed as at 10 uM by whole cell patch clamp method relative to control. Type of data set: cell-based. In outline: as §3
The target in data set [5] is T1, Voltage-dependent T-type calcium channel subunit alpha-1H. As to the kind of experiment: Inhibition of GFP-fused Cav3.2-alpha1 (unknown origin) expressed in human tsA-201 cells assessed as half inactivation potential for steady state inactivation curve at 1 uM at holding potential of -110 mV by whole cell patch clamp method (reference value: -46.27 +/- 0.57 mV). Type of data set: cell-based.

Data set [6] has the same target. As to the kind of experiment: Inhibition of GFP-fused Cav3.2-alpha1 (unknown origin) expressed in human tsA-201 cells assessed as time required to reach steady state inhibition at 1 uM at holding potential of -110 mV by whole cell patch clamp method. It is filed as cell-based.
Data set [7] shares this target. As to the kind of experiment: Inhibition of GFP-fused Cav3.2-alpha1 (unknown origin) expressed in human tsA-201 cells at holding potential of -110 mV by whole cell patch clamp method. Type of data set: cell-based. The method in brief:
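tsA-201 cells transiently expressing Cav3.2 α1 plus GFP were recorded by whole-cell patch clamp with 20 mM Ba2+ as charge carrier and P/4 leak subtraction. A dose-response curve was fitted to give IC50, n=3 cells per dose. Final DMSO ≤0.1%.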

Data set [8] has the same target. As to the kind of experiment: Inhibition of GFP-fused Cav3.2-alpha1 (unknown origin) expressed in human tsA-201 cells assessed as half activation potential at 1 uM at holding potential of -110 mV by whole cell patch clamp method (reference value: -30.84 +/- 0.46 mV). It is filed as cell-based.
Data set [9] relates to Mus musculus. As to the kind of experiment: Analgesic activity in formalin-induced nociception C57BL/6J mouse model assessed as reduction in time spent licking and biting formalin injected paw per 10 uL administered intrathecally 20 mins prior to formalin injection measured up to 30 mins post formalin injection. Type of data set: functional. In outline: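 Adult male C57BL/6J mice (7-9 weeks). Intrathecal pretreatment at 0.3, 1 and 3 µg in 10 µl, or vehicle (1% DMSO in PBS, 10 µl). After 20 min, 20 µl of 1.25% formalin injected intraplantar into right hind paw.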

The subject of data set [10] is Mus musculus. As to the kind of experiment: Analgesic activity in CFA-induced mechanical hyperalgesia C57BL/6J mouse model assessed as mechanical paw withdrawal threshold at 1 ug/10 uL administered intrathecally 2 days after CFA injection measured at 20 to 150 mins post dose. Type of data set: functional. In outline: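 C57BL/6J male mice, 7-9 weeks; 30 µl CFA injected into right hind paw; 2 days later single intrathecal dose with vehicle 1% DMSO in PBS. Paw withdrawal threshold measured blinded by digital plantar aesthesiometer at 0, 20, 45, 90 and 150 min after dosing, after ≥1 h habituation. Each paw stimulated three times. n=6 per group; mean ± S.E.M, two-way ANOVA with Bonferroni test.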

The test system of data set [11] is Mus musculus. As to the kind of experiment: Analgesic activity in CFA-induced mechanical hyperalgesia C57BL/6J mouse model assessed as mechanical paw withdrawal threshold at 3 ug/10 uL administered intrathecally 2 days after CFA injection measured at 90 to 150 mins post dose. Type of data set: functional. In outline: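 Adult male C57BL/6J mice (7-9 weeks). Right hind paw given 30 µl CFA intraplantar; 2 days later dosed intrathecally at 3 µg/10 µl, vehicle 1% DMSO in PBS. Thresholds read blinded with digital plantar aesthesiometer at 0, 20, 45, 90 and 150 min, each paw tested three times. n=6 mice per group, mean ± S.E.M, two-way ANOVA with Bonferroni post-hoc.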

The target of data set [12] is T1, Voltage-dependent T-type calcium channel subunit alpha-1H. Nature of the data set: Inhibition of GFP-fused Cav3.2-alpha1 (unknown origin) expressed in human tsA-201 cells assessed as time required to reach steady state inhibition at 3 uM at holding potential of -110 mV by whole cell patch clamp method. Type of data set: cell-based.
The target is the same in data set [13]. As to the kind of experiment: Inhibition of GFP-fused Cav3.2-alpha1 (unknown origin) expressed in human tsA-201 cells assessed as half inactivation potential for steady state inactivation curve at 3 uM at holding potential of -110 mV by whole cell patch clamp method (reference value: -47.6 +/- 0.87 mV). Type of data set: cell-based.
For data set [14] the target is unchanged. Nature of the data set: Inhibition of GFP-fused Cav3.2-alpha1 (unknown origin) expressed in human tsA-201 cells assessed as half activation potential at 3 uM at holding potential of -110 mV by whole cell patch clamp method (reference value: -32.07 +/- 0.8 mV). It is filed as cell-based.

Sequence of Cav1.2 (voltage-dependent L-type calcium channel subunit alpha-1C) (P22002 whole entry, the tested form may be a part): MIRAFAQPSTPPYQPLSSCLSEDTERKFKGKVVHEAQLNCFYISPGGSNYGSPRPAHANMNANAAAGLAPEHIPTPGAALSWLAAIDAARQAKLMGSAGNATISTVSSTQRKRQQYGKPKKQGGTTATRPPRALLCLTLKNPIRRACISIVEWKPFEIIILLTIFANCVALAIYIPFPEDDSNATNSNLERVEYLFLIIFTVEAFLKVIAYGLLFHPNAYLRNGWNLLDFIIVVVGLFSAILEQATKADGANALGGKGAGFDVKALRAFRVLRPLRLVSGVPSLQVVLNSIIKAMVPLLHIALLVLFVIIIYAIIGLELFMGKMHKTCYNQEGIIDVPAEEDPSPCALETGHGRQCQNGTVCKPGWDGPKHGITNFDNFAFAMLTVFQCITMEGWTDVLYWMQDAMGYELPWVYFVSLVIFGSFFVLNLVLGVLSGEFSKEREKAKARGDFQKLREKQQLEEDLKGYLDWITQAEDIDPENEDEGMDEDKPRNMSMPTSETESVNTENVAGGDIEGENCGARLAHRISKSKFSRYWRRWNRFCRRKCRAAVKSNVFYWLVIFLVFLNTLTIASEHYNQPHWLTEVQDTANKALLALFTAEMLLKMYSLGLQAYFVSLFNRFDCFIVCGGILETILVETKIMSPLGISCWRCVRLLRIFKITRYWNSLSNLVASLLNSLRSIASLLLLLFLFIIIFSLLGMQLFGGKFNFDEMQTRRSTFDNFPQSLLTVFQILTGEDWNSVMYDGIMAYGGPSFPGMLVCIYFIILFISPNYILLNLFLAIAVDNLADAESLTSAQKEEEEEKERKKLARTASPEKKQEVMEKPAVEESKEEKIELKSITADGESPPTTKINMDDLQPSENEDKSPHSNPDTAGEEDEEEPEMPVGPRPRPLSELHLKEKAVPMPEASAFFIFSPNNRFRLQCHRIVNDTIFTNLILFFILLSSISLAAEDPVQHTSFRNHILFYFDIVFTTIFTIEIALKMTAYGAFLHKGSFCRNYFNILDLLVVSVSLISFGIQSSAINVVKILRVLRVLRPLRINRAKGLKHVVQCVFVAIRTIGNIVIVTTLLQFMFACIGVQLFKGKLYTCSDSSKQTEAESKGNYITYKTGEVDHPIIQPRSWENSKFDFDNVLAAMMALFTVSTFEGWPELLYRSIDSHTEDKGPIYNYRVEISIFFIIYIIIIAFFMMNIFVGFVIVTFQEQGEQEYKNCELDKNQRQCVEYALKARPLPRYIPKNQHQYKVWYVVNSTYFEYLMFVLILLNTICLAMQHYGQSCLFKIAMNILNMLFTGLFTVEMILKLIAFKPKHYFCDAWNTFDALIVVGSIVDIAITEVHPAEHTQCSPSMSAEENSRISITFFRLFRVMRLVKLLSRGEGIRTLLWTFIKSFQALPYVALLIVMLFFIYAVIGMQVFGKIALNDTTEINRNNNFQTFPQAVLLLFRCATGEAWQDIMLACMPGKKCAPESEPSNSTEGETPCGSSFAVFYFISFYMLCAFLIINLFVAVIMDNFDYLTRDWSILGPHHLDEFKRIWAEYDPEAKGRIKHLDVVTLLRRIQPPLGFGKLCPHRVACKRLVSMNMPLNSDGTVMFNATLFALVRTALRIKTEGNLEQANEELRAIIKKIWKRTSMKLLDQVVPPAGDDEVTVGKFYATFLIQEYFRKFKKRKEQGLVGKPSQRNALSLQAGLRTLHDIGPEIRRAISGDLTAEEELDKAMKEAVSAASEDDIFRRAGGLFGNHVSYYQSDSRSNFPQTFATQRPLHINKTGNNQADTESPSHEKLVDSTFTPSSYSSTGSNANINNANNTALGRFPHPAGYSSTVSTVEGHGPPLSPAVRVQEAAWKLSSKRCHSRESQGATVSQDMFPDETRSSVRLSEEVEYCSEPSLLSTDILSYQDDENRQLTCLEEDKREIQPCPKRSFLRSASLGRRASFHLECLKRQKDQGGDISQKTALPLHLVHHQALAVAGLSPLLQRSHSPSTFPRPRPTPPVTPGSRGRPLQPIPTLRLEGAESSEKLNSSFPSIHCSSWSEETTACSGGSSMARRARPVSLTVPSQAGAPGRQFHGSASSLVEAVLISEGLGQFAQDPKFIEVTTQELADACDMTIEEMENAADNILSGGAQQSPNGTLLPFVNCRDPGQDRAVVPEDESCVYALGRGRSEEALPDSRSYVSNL
Sequence of Voltage-dependent L-type calcium channel subunit alpha-1C (P22002 whole entry): as the sequence (P22002 whole entry, the tested form may be a part) above
T1 sequence (O95180 whole entry, the tested form may be a part): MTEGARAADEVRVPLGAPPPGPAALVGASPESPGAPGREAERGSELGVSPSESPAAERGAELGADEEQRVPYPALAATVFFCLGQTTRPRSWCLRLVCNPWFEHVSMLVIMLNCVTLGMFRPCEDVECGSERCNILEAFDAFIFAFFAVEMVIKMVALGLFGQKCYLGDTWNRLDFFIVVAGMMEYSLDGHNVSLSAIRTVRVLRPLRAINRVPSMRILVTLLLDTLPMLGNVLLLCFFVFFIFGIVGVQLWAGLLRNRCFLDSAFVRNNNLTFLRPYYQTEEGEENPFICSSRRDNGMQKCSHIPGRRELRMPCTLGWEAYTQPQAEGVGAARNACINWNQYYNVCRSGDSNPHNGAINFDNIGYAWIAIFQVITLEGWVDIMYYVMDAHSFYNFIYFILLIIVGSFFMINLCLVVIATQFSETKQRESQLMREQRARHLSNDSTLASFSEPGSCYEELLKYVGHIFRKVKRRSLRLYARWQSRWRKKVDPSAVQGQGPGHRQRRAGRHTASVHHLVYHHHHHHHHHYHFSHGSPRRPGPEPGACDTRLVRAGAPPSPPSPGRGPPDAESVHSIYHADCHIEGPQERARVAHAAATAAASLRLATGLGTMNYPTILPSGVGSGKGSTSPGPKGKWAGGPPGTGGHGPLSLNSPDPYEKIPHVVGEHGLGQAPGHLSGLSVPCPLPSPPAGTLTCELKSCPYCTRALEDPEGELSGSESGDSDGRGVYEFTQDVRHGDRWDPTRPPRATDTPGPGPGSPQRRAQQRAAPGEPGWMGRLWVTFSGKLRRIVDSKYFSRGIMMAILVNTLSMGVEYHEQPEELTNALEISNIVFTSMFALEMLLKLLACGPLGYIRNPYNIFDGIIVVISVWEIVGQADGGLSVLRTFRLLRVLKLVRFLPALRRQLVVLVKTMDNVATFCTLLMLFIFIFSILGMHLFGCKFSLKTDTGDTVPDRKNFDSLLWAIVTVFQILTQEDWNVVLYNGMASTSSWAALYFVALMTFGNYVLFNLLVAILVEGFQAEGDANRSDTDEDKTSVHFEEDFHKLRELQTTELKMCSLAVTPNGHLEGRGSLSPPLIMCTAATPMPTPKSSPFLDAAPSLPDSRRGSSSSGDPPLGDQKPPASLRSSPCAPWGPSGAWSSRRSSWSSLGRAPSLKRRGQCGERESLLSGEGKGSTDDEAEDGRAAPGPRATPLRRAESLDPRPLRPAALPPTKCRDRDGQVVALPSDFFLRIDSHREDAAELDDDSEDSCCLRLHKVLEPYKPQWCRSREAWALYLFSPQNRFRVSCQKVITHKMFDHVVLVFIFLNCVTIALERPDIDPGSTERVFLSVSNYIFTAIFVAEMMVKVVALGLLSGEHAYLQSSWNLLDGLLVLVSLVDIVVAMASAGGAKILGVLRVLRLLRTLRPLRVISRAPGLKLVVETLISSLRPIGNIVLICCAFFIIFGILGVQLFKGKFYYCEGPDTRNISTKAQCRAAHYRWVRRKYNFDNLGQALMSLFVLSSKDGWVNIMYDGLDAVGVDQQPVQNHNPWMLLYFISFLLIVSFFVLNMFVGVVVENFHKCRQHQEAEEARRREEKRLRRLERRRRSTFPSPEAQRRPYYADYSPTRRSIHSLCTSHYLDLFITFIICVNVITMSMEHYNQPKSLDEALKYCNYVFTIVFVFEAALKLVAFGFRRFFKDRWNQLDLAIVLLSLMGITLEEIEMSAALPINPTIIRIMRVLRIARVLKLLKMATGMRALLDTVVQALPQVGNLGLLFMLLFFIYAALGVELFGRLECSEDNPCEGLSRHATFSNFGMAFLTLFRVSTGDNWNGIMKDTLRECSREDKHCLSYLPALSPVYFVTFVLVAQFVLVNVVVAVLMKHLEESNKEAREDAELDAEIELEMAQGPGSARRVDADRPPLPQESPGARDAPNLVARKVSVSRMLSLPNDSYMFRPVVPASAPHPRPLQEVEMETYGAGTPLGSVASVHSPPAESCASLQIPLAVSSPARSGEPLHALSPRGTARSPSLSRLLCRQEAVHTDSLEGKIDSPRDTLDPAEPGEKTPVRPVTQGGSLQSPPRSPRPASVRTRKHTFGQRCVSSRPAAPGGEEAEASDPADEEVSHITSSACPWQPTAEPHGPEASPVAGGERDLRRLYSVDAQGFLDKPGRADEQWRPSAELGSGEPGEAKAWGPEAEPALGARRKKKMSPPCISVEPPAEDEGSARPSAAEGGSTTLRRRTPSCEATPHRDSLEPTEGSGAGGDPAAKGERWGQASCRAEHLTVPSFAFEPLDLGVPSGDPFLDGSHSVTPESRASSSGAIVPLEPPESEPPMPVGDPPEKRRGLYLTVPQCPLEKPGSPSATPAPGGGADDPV

For orientation: inhibition means the change of the read-out against control, counted positive when it falls. `CCOC(=O)C1=C(C)NC(=O)N(CCC(=O)N/N=C/c2ccc(F)cc2)C1c1cccc([N+](=O)[O-])c1` (centres undefined): in data set [1], the inhibition at 10 µM was in the range of 60 to 85%. Besides, the inhibition in data set [2] is 70 to 95%.
With `CCOC(=O)C1=C(C)NC(=O)N(CCC(=O)N/N=C\C=C\c2ccccc2)C1c1cccc([N+](=O)[O-])c1` (centres undefined), the inhibition at 10 µM in data set [1] was in the range of 60 to 85%. In addition, in data set [2], the inhibition is 70 to 95%.
Turning to `CCOC(=O)C1=C(C)NC(=O)N(CCc2nnc(Nc3ccccc3)o2)C1c1cccc([N+](=O)[O-])c1` (centres undefined), the “inhibition (INH)” value in data set [3] was “Not Active”. In data set [2], the inhibition lay within 70 to 95%.
The matching figures for `CCOC(=O)C1=C(C)NC(=O)N(CCC(=O)N/N=c2\scc(-c3ccc(F)cc3)n2-c2ccccc2)C1c1cccc([N+](=O)[O-])c1` (centres undefined): “Not Active” and “inactive”.
The corresponding values for `CCOC(=O)C/C(C)=N\NC(=O)CCN1C(=O)NC(C)=C(C(=O)OCC)C1c1cccc([N+](=O)[O-])c1` (centres undefined) are “Not Active” and “inactive”.
In the case of `CCOC(=O)C1=C(C)NC(=O)N(CCC(=O)N/N=C(/C)c2ccc(F)cc2)C1c1cccc([N+](=O)[O-])c1` (centres undefined), the inhibition at 10 µM in data set [1] was in the range of 60 to 85%. For the same molecule, the inhibition in [2] was in the range of 70 to 95%.
The matching figures for `CCOC(=O)C1=C(C)NC(=O)N(CCC(=O)NNS(=O)(=O)c2ccccc2)C1c1cccc([N+](=O)[O-])c1` (centres undefined): 50% and 50%.
Take `CCOC(=O)C1=C(C)NC(=O)N(CCC(=O)N/N=C(/C)C(c2ccccc2)c2ccccc2)C1c1cccc([N+](=O)[O-])c1` (centres undefined): the “inhibition (INH)” value in [3] was “Not Active”. Besides, in [2], the inhibition entry was “inactive”.
On to `CCOC(=O)C1=C(C)NC(=O)N(CCc2nnc(Nc3ccccc3)s2)C1c1cccc([N+](=O)[O-])c1` (centres undefined), for which, in [3], the “inhibition (INH)” value was “Not Active”. Besides, the inhibition in data set [2] is 70 to 95%.
On to `CCOC(=O)C1=C(C)NC(=O)N(CCC(=O)N/N=C2/SCC(=O)N2c2ccc(C)cc2)C1c1cccc([N+](=O)[O-])c1` (centres undefined), for which the inhibition in data set [2] was 70 to 95%.
For the molecule `CCOC(=O)C1=C(C)NC(=O)N(CCC(=O)N/N=C2/C(=O)Nc3ccccc32)C1c1cccc([N+](=O)[O-])c1` (centres undefined), in data set [1], the inhibition at 10 µM stood at 50%. Also, in data set [2], the inhibition was 50%.
What is called IC50 is the concentration that gives 50% inhibition. For `CCOC(=O)C1=C(C)NC(=O)N(CCC(=O)NNC(=S)NC(c2ccccc2)c2ccccc2)C1c1cccc([N+](=O)[O-])c1` (centres undefined), the inhibition was 7.64% in data set [4] and 70 to 95% in data set [2]. In addition, the Activity in data set [5] is -51.2 mV. In addition, the TIME in [6] fell in the range of 0.133 to 0.167 h. The IC50 in data set [7] was 0.34 µM. The V1/2 in data set [8] is -30.6 mV. Moreover, the “inhibition (INH)” value in data set [3] is “Not Active”. Also, the MED in data set [9] was determined as 1 µg. Further, the outcome in [10] was Active.
`CCOC(=O)C1=C(C)NC(=O)N(CCC(=O)N/N=C(/C)c2ccccc2)C1c1cccc([N+](=O)[O-])c1` (centres undefined): the inhibition at 10 µM in data set [1] is 60 to 85%. Further, the inhibition in data set [2] lay within 70 to 95%.
`CCOC(=O)C1=C(C)NC(=O)N(CCC(=O)N/N=C/c2ccccc2)C1c1cccc([N+](=O)[O-])c1` (centres undefined): the outcome in data set [11] was Active. Besides, the figures for the inhibition in data set [4] and in data set [2] were 31.9% and 70 to 95%, respectively. Further, in data set [12], the TIME was 0.133 to 0.167 h. In addition, the IC50 in [7] was determined as 3.39 µM. For the same molecule, the inhibition at 10 µM in data set [1] is 60 to 85%. Further, the Activity result was “Dose-dependent effect” in data set [9] and -48.8 mV in data set [13]. The MED in data set [9] is 3 µg. For the same molecule, the V1/2 in data set [14] is -29.3 mV.
Regarding `CCOC(=O)C1=C(C)NC(=O)N(CCC(=O)N/N=C/C(c2ccccc2)c2ccccc2)C1c1cccc([N+](=O)[O-])c1` (centres undefined), the inhibition at 10 µM in data set [1] was 60 to 85%. Further, in [2], the inhibition is 70 to 95%.
Take `CCOC(=O)C1=C(C)NC(=O)N(CCC(=O)N/N=C(/C)CC(c2ccccc2)c2ccccc2)C1c1cccc([N+](=O)[O-])c1` (centres undefined): the inhibition at 10 µM in data set [1] fell in the range of 60 to 85%. In addition, the inhibition in data set [2] fell in the range of 70 to 95%.
As for `CCOC(=O)C1=C(C)NC(=O)N(CCC(=O)NNC(=S)Nc2ccccc2)C1c1cccc([N+](=O)[O-])c1` (centres undefined), the “inhibition (INH)” value in [3] was “Not Active”. Moreover, in data set [2], the inhibition entry was “inactive”.
In the case of `CCOC(=O)C1=C(C)NC(=O)N(CC/C(=N/N(C(C)=O)C(C)=O)OC(C)=O)C1c1cccc([N+](=O)[O-])c1` (centres undefined), the “inhibition (INH)” value in data set [3] is “Not Active”. Moreover, the inhibition entry in data set [2] was “inactive”.
The matching figures for `CCOC(=O)C1=C(C)NC(=O)N(CCC(=O)n2nc(C)cc2C)C1c1cccc([N+](=O)[O-])c1` (centres undefined): “Not Active” and “inactive”.
The matching figures for `CCOC(=O)C1=C(C)NC(=O)N(CCC(=O)N/N=C2/SCC(=O)N2c2ccccc2)C1c1cccc([N+](=O)[O-])c1` (centres undefined): “Not Active” and “inactive”.
